# Test results from ChEMBL document CHEMBL2407024, “Antimicrobial activity of imidazo[1,5-a]quinoxaline derivatives with pyridinium moiety” (Eur J Med Chem, 2013).
# Non-standard residues stand in square brackets, D forms with d. Residues, ends and D or L forms follow the SMILES beside them. Orn = NCCC[C@H](N)C(=O)O
# What was measured:
# [1] = system: Trichophyton mentagrophytes; test: Fungicidal activity against Trichophyton mentagrophytes after 6 hrs; format: functional
# Procedure, shortened: (§1)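 Tubes of test compound (5 to 500 per ml, 1 mL in nutrient agar) with fungi were incubated at 26 °C for 6 h. Inocula were then prepared in Sabouraud dextrose broth and incubated at 26 °C. The fungicidal concentration is the one giving total cell death.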
# Escherichia coli [2] = test: Bactericidal activity against Escherichia coli F-50 after 4 hrs; format: functional; settings: F-50, 4 h
# Procedure, shortened: (§2)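 Tubes contained 1 mL test compound in nutrient agar, 5 to 500 per ml. Bacteria in normal saline broth (3 × 10⁵ cfu/ml, 1 mL) were added and held 4 h, then transferred onto meal-peptone agar plates and incubated at 37 °C. MBC is the dilution giving total cell death.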
# Aspergillus niger [3] = test: Fungicidal activity against Aspergillus niger BKMF-1119 after 6 hrs; format: functional; settings: BKMF-1119, 6 h; procedure, shortened: as §1
# Pseudomonas aeruginosa [4] = test: Bactericidal activity against Pseudomonas aeruginosa 9027 after 4 hrs; format: functional; settings: Pseudomonas aeruginosa, 9027, 4 h; procedure, shortened: as §2
# Aspergillus niger [5] = test: Antifungal activity against Aspergillus niger BKMF-1119 measured every 24 hrs for 14 days by conventional dilution method; format: functional
# Procedure, shortened: (§3)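 Dilution assay in Sabouraud dextrose broth, inoculum 2 × 10^3–4 cfu/ml. MIC is the lowest concentration with no visible growth after 14 days of incubation. Run alongside a positive growth control and standard drug controls. Tests in duplicate, repeated twice.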
# Candida albicans [6] = test: Antifungal activity against Candida albicans 885-653 measured every 24 hrs for 14 days by conventional dilution method; format: functional; procedure, shortened: as §3
# Candida albicans [7] = test: Fungicidal activity against Candida albicans 885-653 after 6 hrs; format: functional; settings: 885-653, 6 h; procedure, shortened: as §1
# Bacillus cereus [8] = test: Antibacterial activity against Bacillus cereus 8035 measured every 24 hrs for 5 days by conventional dilution method; format: functional
# Procedure, shortened: (§4)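 Broth dilution in nutrient broth, inoculum 3 × 10⁵ cfu/ml. MIC is the lowest concentration showing no growth, read visually every 24 h over 5 days. Run alongside a positive growth control and standard drug controls. Tests in duplicate, repeated twice.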
# Staphylococcus aureus [9] = test: Bactericidal activity against Staphylococcus aureus 209p after 4 hrs; format: functional; procedure, shortened: as §2
# [10] = system: Trichophyton mentagrophytes; test: Antifungal activity against Trichophyton mentagrophytes measured every 24 hrs for 14 days by conventional dilution method; format: functional; procedure, shortened: as §3
# [11] = Acute toxicity in ip dosed mouse; format: organism-based; settings: in vivo
# Procedure, shortened: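 Mice; each compound given at 5 dose levels, 10 animals per dose (n = 50 per compound). Animals observed for 72 h; toxicity expressed as average lethal dose (LD50) calculated from mortality across dose groups.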
# Pseudomonas aeruginosa [12] = test: Antibacterial activity against Pseudomonas aeruginosa 9027 measured every 24 hrs for 5 days by conventional dilution method; format: functional; procedure, shortened: as §4
# Escherichia coli [13] = test: Antibacterial activity against Escherichia coli F-50 measured every 24 hrs for 5 days by conventional dilution method; format: functional; procedure, shortened: as §4
# Bacillus cereus [14] = test: Bactericidal activity against Bacillus cereus 8035 after 4 hrs; format: functional; settings: Bacillus cereus, 8035, 4 h; procedure, shortened: as §2
# Staphylococcus aureus [15] = test: Antibacterial activity against Staphylococcus aureus 209p measured every 24 hrs for 5 days by conventional dilution method; format: functional; procedure, shortened: as §4
SMILES,MIC (Aspergillus niger [5]),MIC (Candida albicans [6]),MIC (Bacillus cereus [8]),MIC [10],MIC (Pseudomonas aeruginosa [12]),MIC (Escherichia coli [13]),MIC (Staphylococcus aureus [15]),MFC [1],MBC (Escherichia coli [2]),MFC (Aspergillus niger [3]),MBC (Pseudomonas aeruginosa [4]),MFC (Candida albicans [7]),MBC (Staphylococcus aureus [9]),LD50 [11],MBC (Bacillus cereus [14])
CCCCCCn1c(=O)c2c(-c3ccccc3)nc(-c3ccc[n+](Cc4ccccc4)c3)n2c2ccccc21.[Cl-],> 500 µg/mL,7.8 µg/mL,6.3 µg/mL,500 µg/mL,> 500 µg/mL,> 500 µg/mL,0.97 µg/mL,> 500 µg/mL,> 500 µg/mL,> 500 µg/mL,> 500 µg/mL,500 µg/mL,50 µg/mL,61.1 mg/kg,> 500 µg/mL
CCCC[n+]1cccc(-c2nc(-c3ccccc3)c3c(=O)[nH]c4ccccc4n23)c1.[I-],> 500 µg/mL,> 500 µg/mL,> 500 µg/mL,> 500 µg/mL,> 500 µg/mL,> 500 µg/mL,500 µg/mL,–,–,–,–,–,–,63.2 mg/kg,–
CC1COc2c(N3CCN(C)CC3)c(F)cc3c(=O)c(C(=O)O)cn1c23 (configuration not stated) [OFLOXACIN],–,–,1.5 µg/mL,–,3.1 µg/mL,–,0.97 µg/mL,–,–,–,–,–,–,–,–
O=c1[nH]c2ccccc2n2c(-c3ccc[n+](Cc4ccccc4)c3)nc(-c3ccccc3)c12.[Cl-],> 500 µg/mL,62.5 µg/mL,125 µg/mL,500 µg/mL,> 500 µg/mL,> 500 µg/mL,31.3 µg/mL,–,–,–,–,–,–,65.7 mg/kg,–
CC(C)C[C@@H]1NC(=O)[C@H](CCCN)NC(=O)[C@H](C(C)C)NC(=O)[C@@H]2CCCN2C(=O)[C@@H](Cc2ccccc2)NC(=O)[C@H](CC(C)C)NC(=O)[C@H](CCCN)NC(=O)[C@H](C(C)C)NC(=O)[C@@H]2CCCN2C(=O)[C@@H](Cc2ccccc2)NC1=O [GRAMICIDIN S] (cyclo(L[dF]PV[Orn]L[dF]PV[Orn])),–,–,–,–,–,–,–,–,–,–,–,–,–,26 mg/kg,–
Cl.O=c1[nH]c2ccccc2n2c(-c3ccccn3)nc(-c3ccccc3)c12,> 500 µg/mL,> 500 µg/mL,> 500 µg/mL,> 500 µg/mL,> 500 µg/mL,> 500 µg/mL,> 500 µg/mL,–,–,–,–,–,–,–,–
CCCCCCCCCn1c(=O)c2c(-c3ccccc3)nc(-c3ccc[n+](Cc4cccc(C[n+]5cccc(-c6nc(-c7ccccc7)c7c(=O)n(CCCCCCCCC)c8ccccc8n67)c5)c4)c3)n2c2ccccc21.[Br-].[Br-],> 500 µg/mL,7.8 µg/mL,15.6 µg/mL,500 µg/mL,> 500 µg/mL,500 µg/mL,3.9 µg/mL,–,–,–,–,–,–,108 mg/kg,–
Cc1nc(-c2ccc[n+](Cc3ccccc3)c2)n2c1c(=O)[nH]c1ccccc12.[Cl-],> 500 µg/mL,> 500 µg/mL,> 500 µg/mL,> 500 µg/mL,> 500 µg/mL,> 500 µg/mL,500 µg/mL,–,–,–,–,–,–,–,–
Clc1ccccc1C(c1ccccc1)(c1ccccc1)n1ccnc1 [CLOTRIMAZOLE],–,0.39 µg/mL,–,3.13 µg/mL,–,–,–,3.13 µg/mL,–,–,–,0.39 µg/mL,–,–,–
CCCCCC[n+]1cccc(-c2nc(-c3ccccc3)c3c(=O)[nH]c4ccccc4n23)c1.[Br-],> 500 µg/mL,250 µg/mL,125 µg/mL,> 500 µg/mL,> 500 µg/mL,> 500 µg/mL,62.5 µg/mL,–,–,–,–,–,–,75.8 mg/kg,–
CCn1cc(C(=O)O)c(=O)c2cc(F)c(N3CCNCC3)cc21 [NORFLOXACIN],–,–,7.8 µg/mL,–,3 µg/mL,1.5 µg/mL,2.42 µg/mL,–,5 µg/mL,–,5 µg/mL,–,5 µg/mL,–,12.5 µg/mL
O=C(O)c1cn(C2CC2)c2cc(N3CCNCC3)c(F)cc2c1=O [CIPROFLOXACIN],–,–,0.25 µg/mL,–,–,–,0.25 µg/mL,–,0.5 µg/mL,–,0.5 µg/mL,–,0.25 µg/mL,–,0.25 µg/mL
C[C@@H]1[C@H](O)[C@@H](C)/C=C/C=C/C=C/C=C/C=C/C=C/C=C/[C@H](O[C@@H]2O[C@H](C)[C@@H](O)[C@H](N)[C@@H]2O)C[C@@H]2O[C@](O)(C[C@@H](O)C[C@@H](O)[C@H](O)CC[C@@H](O)C[C@@H](O)CC(=O)O[C@H]1C)C[C@H](O)[C@H]2C(=O)O [AMPHOTERICIN B],20 µg/mL,0.97 µg/mL,–,3.13 µg/mL,–,–,–,250 µg/mL,–,250 µg/mL,–,50 µg/mL,–,27.7 mg/kg,–

# Now from value to compound, other results behind:
MIC (Aspergillus niger [5]),MIC (Candida albicans [6]),MIC (Bacillus cereus [8]),MIC [10],MIC (Pseudomonas aeruginosa [12]),MIC (Escherichia coli [13]),MIC (Staphylococcus aureus [15]),SMILES,MFC [1],MBC (Escherichia coli [2]),MFC (Aspergillus niger [3]),MBC (Pseudomonas aeruginosa [4]),MFC (Candida albicans [7]),MBC (Staphylococcus aureus [9]),LD50 [11],MBC (Bacillus cereus [14])
> 500 µg/mL,15.6 µg/mL,62.5 µg/mL,> 500 µg/mL,500 µg/mL,250 µg/mL,62.5 µg/mL,CCCCCCn1c(=O)c2c(-c3ccccc3)nc(-c3ccc[n+](CCCCCC)c3)n2c2ccccc21.[I-],–,–,–,–,–,–,–,–
> 500 µg/mL,3.9 µg/mL,12.5 µg/mL,500 µg/mL,> 500 µg/mL,> 500 µg/mL,1.95 µg/mL,CCCCCCCCCn1c(=O)c2c(-c3ccccc3)nc(-c3ccc[n+](Cc4ccccc4)c3)n2c2ccccc21.[Cl-],> 500 µg/mL,> 500 µg/mL,> 500 µg/mL,> 500 µg/mL,500 µg/mL,50 µg/mL,–,> 500 µg/mL
> 500 µg/mL,3.9 µg/mL,> 500 µg/mL,250 µg/mL,> 500 µg/mL,> 500 µg/mL,> 500 µg/mL,O=c1[nH]c2ccccc2n2c(-c3ccc[n+](CCCC[n+]4cccc(-c5nc(-c6ccccc6)c6c(=O)[nH]c7ccccc7n56)c4)c3)nc(-c3ccccc3)c12.[Br-].[Br-],–,–,–,–,–,–,–,–
> 500 µg/mL,50 µg/mL,6.3 µg/mL,500 µg/mL,> 500 µg/mL,> 500 µg/mL,1.5 µg/mL,CCCCCCCCCn1c(=O)c2c(-c3ccccc3)nc(-c3ccc[n+](CCCCCCCCC)c3)n2c2ccccc21.[Br-],> 500 µg/mL,> 500 µg/mL,> 500 µg/mL,> 500 µg/mL,500 µg/mL,50 µg/mL,–,500 µg/mL
> 500 µg/mL,15.6 µg/mL,62.5 µg/mL,> 500 µg/mL,> 500 µg/mL,> 500 µg/mL,12.5 µg/mL,CCCCCCn1c(=O)c2c(-c3ccccc3)nc(-c3ccc[n+](Cc4cccc(C[n+]5cccc(-c6nc(-c7ccccc7)c7c(=O)n(CCCCCC)c8ccccc8n67)c5)c4)c3)n2c2ccccc21.[Br-].[Br-],–,–,–,–,–,–,–,–
> 500 µg/mL,> 500 µg/mL,7.8 µg/mL,> 500 µg/mL,> 500 µg/mL,> 500 µg/mL,7.8 µg/mL,CCCCCCCCCn1c(=O)c2c(-c3ccccc3)nc(-c3ccc[n+](CCCCCCCCC)c3)n2c2ccccc21.[I-],> 500 µg/mL,> 500 µg/mL,> 500 µg/mL,> 500 µg/mL,> 500 µg/mL,500 µg/mL,–,> 500 µg/mL
> 500 µg/mL,62.5 µg/mL,125 µg/mL,500 µg/mL,> 500 µg/mL,> 500 µg/mL,31.3 µg/mL,Cn1c(=O)c2c(-c3ccccc3)nc(-c3ccc[n+](Cc4ccccc4)c3)n2c2ccccc21.[Cl-],–,–,–,–,–,–,–,–
> 500 µg/mL,25 µg/mL,125 µg/mL,> 500 µg/mL,> 500 µg/mL,> 500 µg/mL,62.5 µg/mL,CCCCCCCCCn1c(=O)c2c(-c3ccccc3)nc(-c3ccc[n+](CCCCCC)c3)n2c2ccccc21.[I-],–,–,–,–,–,–,–,–
> 500 µg/mL,> 500 µg/mL,> 500 µg/mL,> 500 µg/mL,> 500 µg/mL,> 500 µg/mL,> 500 µg/mL,Cl.O=c1[nH]c2ccccc2n2c(-c3cccnc3)nc(-c3ccccc3)c12,–,–,–,–,–,–,–,–
> 500 µg/mL,> 500 µg/mL,> 500 µg/mL,> 500 µg/mL,> 500 µg/mL,> 500 µg/mL,500 µg/mL,O=c1[nH]c2ccccc2n2c(-c3ccc[n+](CCCCCC[n+]4cccc(-c5nc(-c6ccccc6)c6c(=O)[nH]c7ccccc7n56)c4)c3)nc(-c3ccccc3)c12.[Br-].[Br-],–,–,–,–,–,–,–,–
> 500 µg/mL,> 500 µg/mL,125 µg/mL,> 500 µg/mL,> 500 µg/mL,> 500 µg/mL,62.5 µg/mL,CCCn1c(=O)c2c(-c3ccccc3)nc(-c3ccc[n+](Cc4ccccc4)c3)n2c2ccccc21.[Cl-],–,–,–,–,–,–,–,–
> 500 µg/mL,> 500 µg/mL,> 500 µg/mL,> 500 µg/mL,> 500 µg/mL,> 500 µg/mL,500 µg/mL,CCCCCCCCCCCCCCCCCCn1c(=O)c2c(-c3ccccc3)nc(-c3ccc[n+](Cc4ccccc4)c3)n2c2ccccc21.[Cl-],–,–,–,–,–,–,–,–
> 500 µg/mL,250 µg/mL,> 500 µg/mL,> 500 µg/mL,> 500 µg/mL,> 500 µg/mL,125 µg/mL,O=c1c2c(-c3ccccc3)nc3n2c2ccccc2n1CCCCCCCCCCn1c(=O)c2c(-c4ccccc4)nc(n2c2ccccc21)-c1ccc[n+](c1)Cc1cccc(c1)C[n+]1cccc-3c1.[Br-].[Br-],–,–,–,–,–,–,–,–
